Source: ChEMBL document CHEMBL1137220, “2-(2-(dimethylaminomethyl)phenoxy)-5-iodophenylamine: an improved serotonin transporter imaging agent” (J Med Chem, 2004)
Where “and” joins values, the source holds several entries; their conditions need not be identical. Equal entries are not always repeated.

Experiments:
[1] = Biodistribution in rat heart was determined after 120 min of intravenous administration of the compound; [125I]- is used as radioactive isotope; assay type: ADME, organism-based; settings: in vivo, 2 h
Summary of the method: (§1)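 Rats under ether anesthesia, three per group, received 10 μCi tracer in 0.2 mL saline into the femoral vein. They were killed by cardiac excision under ether at each time point. Organs were removed, weighed and counted. Percent dose per organ was calculated against a 1%-of-injected-dose standard counted at the same time.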

[2] = Biodistribution in rat skin was determined after 60 min of intravenous administration of the compound; [125I]- is used as radioactive isotope; assay type: ADME, organism-based, Zone of skin; settings: in vivo, 1 h
Summary of the method: (§2)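 Rats, three per group, under ether anaesthesia, received 10 μCi of [¹²⁵I]-labelled tracer in 0.2 mL saline into the femoral vein. They were killed by cardiac excision under ether at each time point. Organs were removed, weighed and counted. Percent dose per organ was calculated against counts of a 1% aliquot of the injected dose (100-fold diluted) counted at the same time.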

[3] = Biodistribution in rat lung was determined after 30 min of intravenous administration of the compound; [125I]- is used as radioactive isotope; assay type: ADME, organism-based; settings: in vivo, 0.5 h; summary of the method: as §1
[4] = Biodistribution in rat skin was determined after 2 min of intravenous administration of the compound; [125I]- is used as radioactive isotope; assay type: ADME, organism-based, Zone of skin; settings: in vivo; summary of the method: as §2
[5] = Biodistribution in rat spleen was determined after 2 min of intravenous administration of the compound; [125I]- is used as radioactive isotope; assay type: ADME, organism-based; settings: in vivo; summary of the method: as §2
[6] = Biodistribution in rat blood was determined after 240 min of intravenous administration of the compound; [125I]- is used as radioactive isotope; assay type: ADME, organism-based; settings: in vivo, 4 h; summary of the method: as §1
[7] = Biodistribution in rat liver was determined after 6 hours of intravenous administration of the compound; [125I]- is used as radioactive isotope; assay type: ADME, organism-based; settings: in vivo; summary of the method: as §1
[8] = Distribution ratio in hippocampus and cerebellum was determined after 120 min of intravenous administration of the compound; [125I]- is used as radioactive isotope; assay type: ADME, tissue-based; settings: rat, 2 h
Summary of the method: (§3)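 After femoral-vein injection of 10 μCi [¹²⁵I] tracer in 0.2 mL saline under ether anaesthesia (three rats per group), brain regions were dissected, weighed and counted: cortex (frontal plus occipital), hippocampus, hypothalamus and cerebellum. %dose/g was calculated against a diluted injected-dose standard. Ratio = (region − cerebellum)/cerebellum on a %dose/g basis, with cerebellum as the background region.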

[9] = target: Sodium-dependent serotonin transporter (Homo sapiens, UniProt P31645); experiment: Binding affinity for serotonin transporter expressed in […] cells; assay type: cell-based
Summary of the method: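 Membranes from confluent pig kidney LLC-PK₁ cells stably expressing the respective transporter, homogenized and pelleted, 30–40 μg protein. Incubated with 0.4 nM [¹²⁵I]IPT or [¹²⁵I]IDAM and 8–10 competitor concentrations (10⁻¹⁰ to 10⁻⁵ M) in 50 mM Tris-HCl pH 7.4, 120 mM NaCl, 0.1% BSA, 1 h at room temperature. Nonspecific binding was defined with 10 μM CFT for IPT and 1 μM IDAM for IDAM. Filtration, gamma counting, nonlinear regression for Ki.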

[10] = Biodistribution in rat spleen was determined after 60 min of intravenous administration of the compound; [125I]- is used as radioactive isotope; assay type: ADME, organism-based; settings: in vivo, 1 h; summary of the method: as §2
[11] = Distribution ratio in cortex and cerebellum was determined after 30 min of intravenous administration of the compound; [125I]- is used as radioactive isotope; assay type: ADME, tissue-based; settings: rat, 0.5 h; summary of the method: as §3
[12] = Regional brain distribution in rat hypothalamus was determined after 11 hours of intravenous administration of the compound; [125I]- is used as radioactive isotope; assay type: ADME, tissue-based; settings: in vivo
Summary of the method: (§4)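 Rats, three per group, injected with 10 μCi tracer in 0.2 mL saline via the femoral vein under ether anesthesia and killed by cardiac excision at the stated time. Cortex (frontal plus occipital), striatum, hippocampus, cerebellum and hypothalamus were dissected, weighed and gamma-counted. Values are % dose/g, calculated by comparison with counts of a 100-fold diluted aliquot of the injected dose.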

[13] = Biodistribution in rat liver was determined after 60 min of intravenous administration of the compound; [125I]- is used as radioactive isotope; assay type: ADME, organism-based; settings: in vivo, 1 h; summary of the method: as §1
[14] = Regional brain distribution in rat hippocampus was determined after 24 hours of intravenous administration of the compound; [125I]- is used as radioactive isotope; assay type: ADME, tissue-based; settings: in vivo; summary of the method: as §4
[15] = Biodistribution in rat thyroid was determined after 240 min of intravenous administration of the compound; [125I]- is used as radioactive isotope; assay type: ADME, organism-based, Thyroid gland; settings: in vivo, 4 h; summary of the method: as §2
[16] = Biodistribution in rat brain was determined after 120 min of intravenous administration of the compound; [125I]- is used as radioactive isotope; assay type: ADME, organism-based; settings: in vivo, 2 h; summary of the method: as §1
[17] = Regional brain distribution in rat hypothalamus was determined after 120 min of intravenous administration of the compound; [125I]- is used as radioactive isotope; assay type: ADME, tissue-based; settings: in vivo, 2 h; summary of the method: as §4
[18] = Regional brain distribution in rat cerebellum was determined after 2 min of intravenous administration of the compound; [125I]- is used as radioactive isotope; assay type: ADME, tissue-based; settings: in vivo; summary of the method: as §4
[19] = Distribution ratio in hippocampus and cerebellum was determined after 11 hrs of intravenous administration of the compound; [125I]- is used as radioactive isotope; assay type: ADME, tissue-based; settings: rat; summary of the method: as §3
[20] = Biodistribution in rat kidney was determined after 30 min of intravenous administration of the compound; [125I]- is used as radioactive isotope; assay type: ADME, organism-based; settings: in vivo, 0.5 h; summary of the method: as §1
[21] = Regional brain distribution in rat hypothalamus was determined after 60 min of intravenous administration of the compound; [125I]- is used as radioactive isotope; assay type: ADME, tissue-based; settings: in vivo, 1 h; summary of the method: as §4
[22] = Regional brain distribution in rat hippocampus was determined after 2 min of intravenous administration of the compound; [125I]- is used as radioactive isotope; assay type: ADME, tissue-based; settings: in vivo; summary of the method: as §4
[23] = Biodistribution in rat blood was determined after 11 hours of intravenous administration of the compound; [125I]- is used as radioactive isotope; assay type: ADME, organism-based; settings: in vivo; summary of the method: as §1
[24] = Regional brain distribution in rat hypothalamus was determined after 2 min of intravenous administration of the compound; [125I]- is used as radioactive isotope; assay type: ADME, tissue-based; settings: in vivo; summary of the method: as §4
[25] = Biodistribution in rat spleen was determined after 120 min of intravenous administration of the compound; [125I]- is used as radioactive isotope; assay type: ADME, organism-based; settings: in vivo, 2 h; summary of the method: as §2
[26] = Regional brain distribution in rat hippocampus was determined after 60 min of intravenous administration of the compound; [125I]- is used as radioactive isotope; assay type: ADME, tissue-based; settings: in vivo, 1 h; summary of the method: as §4
[27] = Biodistribution in rat skin was determined after 11 hours of intravenous administration of the compound; [125I]- is used as radioactive isotope; assay type: ADME, organism-based, Zone of skin; settings: in vivo; summary of the method: as §2
[28] = Regional brain distribution in rat striatum was determined after 24 hours of intravenous administration of the compound; [125I]- is used as radioactive isotope; assay type: ADME, tissue-based; settings: in vivo; summary of the method: as §4
[29] = Biodistribution in rat thyroid was determined after 24 hours of intravenous administration of the compound; [125I]- is used as radioactive isotope; assay type: ADME, organism-based, Thyroid gland; settings: in vivo; summary of the method: as §2
[30] = Biodistribution in rat lung was determined after 24 hours of intravenous administration of the compound; [125I]- is used as radioactive isotope; assay type: ADME, organism-based; settings: in vivo; summary of the method: as §1
[31] = Regional brain distribution in rat cerebellum was determined after 240 min of intravenous administration of the compound; [125I]- is used as radioactive isotope; assay type: ADME, tissue-based; settings: in vivo, 4 h; summary of the method: as §4
[32] = Biodistribution in rat liver was determined after 240 min of intravenous administration of the compound; [125I]- is used as radioactive isotope; assay type: ADME, organism-based; settings: in vivo, 4 h; summary of the method: as §1
[33] = Biodistribution in rat brain was determined after 30 min of intravenous administration of the compound; [125I]- is used as radioactive isotope; assay type: ADME, organism-based; settings: in vivo, 0.5 h; summary of the method: as §1

Chain of Sodium-dependent serotonin transporter (P31645 whole entry): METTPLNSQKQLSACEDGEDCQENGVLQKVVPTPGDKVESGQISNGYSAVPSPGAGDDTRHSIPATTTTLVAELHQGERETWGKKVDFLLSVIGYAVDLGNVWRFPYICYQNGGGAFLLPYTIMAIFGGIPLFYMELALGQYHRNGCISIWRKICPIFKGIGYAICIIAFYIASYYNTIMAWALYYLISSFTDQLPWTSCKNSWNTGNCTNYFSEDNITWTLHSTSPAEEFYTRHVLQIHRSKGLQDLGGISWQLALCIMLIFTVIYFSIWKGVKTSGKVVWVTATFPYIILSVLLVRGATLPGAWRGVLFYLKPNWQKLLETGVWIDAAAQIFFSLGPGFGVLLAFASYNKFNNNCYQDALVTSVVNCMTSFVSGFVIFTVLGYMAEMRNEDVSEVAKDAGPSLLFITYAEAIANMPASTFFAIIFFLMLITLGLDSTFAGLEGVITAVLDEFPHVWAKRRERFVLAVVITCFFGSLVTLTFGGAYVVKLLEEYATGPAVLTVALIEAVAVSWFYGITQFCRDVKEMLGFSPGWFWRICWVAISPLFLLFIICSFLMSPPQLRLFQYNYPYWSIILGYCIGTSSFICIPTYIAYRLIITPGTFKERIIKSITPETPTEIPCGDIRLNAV

Compound `CN(C)Cc1ccccc1Oc1ccc(I)cc1N` has a Dose [1] of 0.13%, a Dose [2] of 13.9% and a Dose [3] of 3.56%. It also gave a Dose [4] of 4.45%, a Dose [5] of 0.44% and a Dose [6] of 3.12%. For the same compound, the Dose [7] was 3.59%, the Dose/g [8] was 2.19% and the Ki [9] was 0.37 nM. The Dose [10] was 0.47%, the Dose/g [11] was 0.96% and the Dose/g [12] was 0.01%. The Dose [13] was 5.79%, the Dose/g [14] was 0.004% and the Dose [15] was 2.34%. The Dose [16] was 1.08%, the Dose/g [17] was 0.92% and the Dose/g [18] was 0.79% and 0.64%. For the same compound, the Dose/g [19] was 0.09%, the Dose [20] was 2.67% and the Dose/g [21] was 1.18%. It also gave a Dose/g [22] of 0.86%, a Dose [23] of 2.52% and a Dose/g [24] of 0.96%. The Dose [25] was 0.27%, the Dose/g [26] was 0.94% and the Dose [27] was 10.9%. The Dose/g [28] was 0.0039%, the Dose [29] was 4.61% and the Dose [30] was 0.04%. The Dose/g [31] was 0.06%, the Dose [32] was 3.52% and the Dose [33] was 2.12%.
